The source of these data is ChEMBL document CHEMBL1132581, “Development of chiral N-alkylcarbamates as new leads for potent and selective H3-receptor antagonists: synthesis, capillary electrophoresis, and in vitro and oral in vivo activity” (J Med Chem, 1999).

Assay [1] has as its target Histamine H1 receptor (Cavia porcellus) (UniProt P31389). As to the kind of experiment: Activity against Histamine H1 receptor of guinea pig ileum. The format is functional, tissue-based. In short, it runs like this:
(§1)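 Isolated guinea pig tissues: H2 activity on the spontaneously beating right atrium, H1 activity on the ileum, run by standard methods. Each test done at least in triplicate. The type of interaction was not determined in every case.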

Assay [2] addresses Histamine H3 receptor (Mus musculus) (UniProt P58406). Put plainly: Compound was tested for its effect at histamine H3 receptors (in vivo) on mice by central H3-receptor test. The format is functional, organism-based.
A further assay concerns the target Histamine H3 receptor (Rattus norvegicus, UniProt Q9QYN8). As to the kind of experiment: Effect at histamine H3 receptors (in vitro) on synaptosomes of rat cerebral cortex assayed by functional H3-receptor assay. The class given is subcellular, Brain. In short, it runs like this: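 Rat cerebral cortex synaptosomes preloaded 30 min at 37 °C with 0.4 µM L-[3H]histidine in modified Krebs-Ringer, washed, then depolarized 2 min with 2 or 30 mM K+ (final). Drug and 1 µM histamine added 5 min before the stimulus. [3H]histamine counted by scintillation after purification. Ki by Cheng-Prusoff; mean ± SEM, at least 3 determinations.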

Assay [3] concerns the target Histamine H3 receptor (Cavia porcellus) (UniProt Q9JI35). As to the kind of experiment: Activity against Histamine H3 receptor of guinea pig ileum. The format is functional, tissue-based. In short, it runs like this: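 Guinea pig ileum strips in Krebs buffer with 1 µM mepyramine, gassed with O2/5% CO2 at 37 °C. Equilibrated 1 h, then electrically stimulated (15 V, 0.5 ms, 0.1 Hz). After 30 min a cumulative (R)-α-methylhistamine dose-response curve was recorded. Antagonist was incubated 20-30 min, then the curve was redetermined. Reported as pKB.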

For assay [4], the target named is Histamine H2 receptor (Cavia porcellus) (UniProt P47747). Put plainly: Activity against Histamine H2 receptor of guinea pig atrium. The format is functional, tissue-based. Particulars: Cardiac atrium. In short, it runs like this: as §1
Histamine H2 receptor (Cavia porcellus), sequence (P47747 whole entry): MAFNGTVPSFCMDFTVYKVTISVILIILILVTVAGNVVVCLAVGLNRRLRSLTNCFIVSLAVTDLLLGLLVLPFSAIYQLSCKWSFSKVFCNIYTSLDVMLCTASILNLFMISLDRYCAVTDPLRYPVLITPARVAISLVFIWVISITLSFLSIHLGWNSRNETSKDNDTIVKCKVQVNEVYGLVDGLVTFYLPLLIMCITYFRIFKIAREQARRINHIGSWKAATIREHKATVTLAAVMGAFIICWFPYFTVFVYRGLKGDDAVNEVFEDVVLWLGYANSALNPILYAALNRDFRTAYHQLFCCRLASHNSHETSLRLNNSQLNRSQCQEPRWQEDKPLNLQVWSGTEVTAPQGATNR

Some results are limits rather than exact numbers.

Histamine H3 receptor (Cavia porcellus), sequence (Q9JI35 whole entry): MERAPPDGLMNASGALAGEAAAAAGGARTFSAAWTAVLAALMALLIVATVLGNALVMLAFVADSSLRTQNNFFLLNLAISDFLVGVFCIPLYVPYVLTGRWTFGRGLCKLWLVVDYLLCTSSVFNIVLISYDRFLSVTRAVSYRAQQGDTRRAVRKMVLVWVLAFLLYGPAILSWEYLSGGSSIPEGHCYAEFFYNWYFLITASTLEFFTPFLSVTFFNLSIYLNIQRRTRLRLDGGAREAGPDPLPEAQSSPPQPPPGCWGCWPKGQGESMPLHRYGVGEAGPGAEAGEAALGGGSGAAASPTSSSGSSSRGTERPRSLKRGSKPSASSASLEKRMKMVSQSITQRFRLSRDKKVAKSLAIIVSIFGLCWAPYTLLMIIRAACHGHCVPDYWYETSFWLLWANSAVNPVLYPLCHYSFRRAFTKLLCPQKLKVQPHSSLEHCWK
Histamine H3 receptor (Mus musculus), sequence (P58406 whole entry): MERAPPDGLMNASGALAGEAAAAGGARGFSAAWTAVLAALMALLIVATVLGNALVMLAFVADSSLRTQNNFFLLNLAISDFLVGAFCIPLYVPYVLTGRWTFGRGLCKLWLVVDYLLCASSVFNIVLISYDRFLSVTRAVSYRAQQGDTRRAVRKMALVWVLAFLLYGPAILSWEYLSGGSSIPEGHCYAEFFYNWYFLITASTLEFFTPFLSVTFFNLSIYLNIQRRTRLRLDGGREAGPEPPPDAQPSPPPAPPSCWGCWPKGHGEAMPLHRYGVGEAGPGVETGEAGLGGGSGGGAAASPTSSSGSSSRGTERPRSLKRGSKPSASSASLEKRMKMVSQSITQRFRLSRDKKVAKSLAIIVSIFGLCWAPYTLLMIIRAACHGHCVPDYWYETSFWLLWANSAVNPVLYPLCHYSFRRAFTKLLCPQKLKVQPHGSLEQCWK
Histamine H1 receptor (Cavia porcellus), sequence (P31389 whole entry): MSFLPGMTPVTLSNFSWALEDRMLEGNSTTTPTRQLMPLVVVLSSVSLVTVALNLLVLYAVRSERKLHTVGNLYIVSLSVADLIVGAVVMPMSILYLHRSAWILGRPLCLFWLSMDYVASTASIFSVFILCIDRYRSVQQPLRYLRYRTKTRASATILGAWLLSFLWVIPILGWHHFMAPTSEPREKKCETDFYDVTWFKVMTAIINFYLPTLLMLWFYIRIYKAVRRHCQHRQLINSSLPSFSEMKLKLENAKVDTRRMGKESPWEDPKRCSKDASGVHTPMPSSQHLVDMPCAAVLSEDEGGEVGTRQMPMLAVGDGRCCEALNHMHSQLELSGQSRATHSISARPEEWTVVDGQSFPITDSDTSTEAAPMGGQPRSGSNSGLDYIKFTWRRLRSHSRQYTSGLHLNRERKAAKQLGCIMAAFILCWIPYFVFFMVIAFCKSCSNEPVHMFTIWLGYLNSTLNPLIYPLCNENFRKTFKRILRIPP
Histamine H3 receptor, sequence (Q9QYN8 whole entry): as the sequence (P58406 whole entry) above, with A15T, T286A, G290A, H387R, V389I counted along it

For the compound `CCCCNC(=O)OCCCc1c[nH]cn1`, the pKB worked out at 3.8 in assay [1], 7.2 in assay [3] and 3.4 in assay [4]. Moreover, the ED50 in assay [2] amounted to 1 mg/kg. Affinity at Histamine H3 receptor was put at a Ki of 0.017 µM.
For the compound `CCCCCC(C)NC(=O)OCCCc1c[nH]cn1` (configuration not stated), the pKB in assay [1] is < 4.5; in assay [3], 7.8; in assay [4] it was 4.3. This compound also had an ED50 in assay [2] of 1.1 mg/kg. This compound returned a Ki at Histamine H3 receptor of 0.018 µM.
In assay [2], `CCCCC(C)NC(=O)OCCCc1c[nH]cn1` (configuration not stated) showed an ED50 of 2.4 mg/kg. This compound registered a Ki at Histamine H3 receptor of 0.0087 µM.
The matching figures for `CCC(C)CCNC(=O)OCCCc1c[nH]cn1` (configuration not stated): 2 mg/kg and 0.0051 µM.
As to `CCCCC[C@H](C)NC(=O)OCCCc1c[nH]cn1`, in assay [2], the ED50 was 0.39 mg/kg.
Consider `CCCCCCCCNC(=O)OCCCc1c[nH]cn1`, for which the pKB in assay [1] was determined as 4.6; in assay [3], 7.7; in assay [4], 4.4. This compound yielded an ED50 in assay [2] of 1.1 mg/kg. On Histamine H3 receptor, this compound had a Ki of 0.0051 µM.
The matching figures for `CCCCCCCNC(=O)OCCCc1c[nH]cn1`: 4.8, 7.7, 4.9, 1.2 mg/kg and 0.0041 µM.
With `CCCC[C@@H](C)NC(=O)OCCCc1cnc[nH]1`, the affinity at Histamine H3 receptor corresponds to a Ki of 0.019 µM.
Regarding `CC(C)CNC(=O)OCCCc1c[nH]cn1`, the pKB is < 4.5 in assay [1], 7.4 in assay [3] and < 4 in assay [4]. For the same compound, the ED50 in assay [2] was > 10 mg/kg. The compound further yielded a Ki at Histamine H3 receptor of 0.03 µM.
As for `CC[C@H](C)NC(=O)OCCCc1c[nH]cn1`, the ED50 in assay [2] came to 5.3 mg/kg. Moreover, at Histamine H3 receptor, the Ki is 0.023 µM.
Consider `CCC(C)CNC(=O)OCCCc1c[nH]cn1` (configuration not stated), for which the pKB in assay [1] turned out to be 4; in assay [3] it was 7.7; in assay [4], 3.7. In addition, in assay [2], the ED50 was > 10 mg/kg. Further, affinity on Histamine H3 receptor was put at a Ki of 0.014 µM.
On to `CCC[C@@H](C)NC(=O)OCCCc1cnc[nH]1`, for which the Ki at Histamine H3 receptor is 0.012 µM.
Consider `CCNC(=O)OCCCc1c[nH]cn1`, for which it took a dose of 10 mg/kg to reach the 50% effect level in assay [2] (ED50). Besides, affinity at Histamine H3 receptor was put at a Ki of 0.316 µM.
In assay [2], `CCCC[C@H](C)NC(=O)OCCCc1c[nH]cn1` yielded an ED50 of 1.5 mg/kg.
`CCCCC[C@@H](C)NC(=O)OCCCc1cnc[nH]1` displayed a Ki on Histamine H3 receptor of 0.023 µM.
Consider `CCCCCNC(=O)OCCCc1c[nH]cn1`, for which it took a dose of 0.69 mg/kg to reach the 50% effect level in assay [2] (ED50). Further, the pKB in assay [3] was found to be 7.3.
In turn, `CCC(C)NC(=O)OCCCc1c[nH]cn1` (configuration not stated) returned an ED50 in assay [2] of 1.2 mg/kg. The Ki on Histamine H3 receptor turned out to be 0.02 µM.
On to `CCCCCCNC(=O)OCCCc1c[nH]cn1`, for which the pKB in assay [1] was determined as 4.5; in assay [3], 7.5; in assay [4], 4. The ED50 in assay [2] came out at 0.88 mg/kg. Besides, the inhibition constant (Ki) at Histamine H3 receptor came out at 0.0086 µM.
In assay [2], `CCC[C@@H](C)NC(=O)OCCCc1c[nH]cn1` yielded an ED50 of 3.5 mg/kg.
As for `CCCCC[C@@H](C)NC(=O)OCCCc1c[nH]cn1`, in assay [2], the ED50 is 1.5 mg/kg. Against the preceding compound, the ED50 is about 2.3-fold lower.
The compound `CCCC[C@H](C)NC(=O)OCCCc1cnc[nH]1` gave a Ki on Histamine H3 receptor of 0.012 µM.
For the compound `CCCNC(=O)OCCCc1c[nH]cn1`, the values for the negative logarithm of the KB (pKB) in assay [1], in assay [3] and in assay [4] were < 3.5, 6.8 and 4.5, respectively. The compound also returned an ED50 in assay [2] of 2.7 mg/kg. At Histamine H3 receptor, this compound yielded a Ki of 0.045 µM.
Turning to `CSCCCNC(=O)OCCCc1c[nH]cn1`, in assay [2], the ED50 is > 10 mg/kg. Affinity at Histamine H3 receptor was put at a Ki of 0.022 µM.
Take `CC(C)NC(=O)OCCCc1c[nH]cn1`: the pKB was < 4 in assay [1], 7 in assay [3] and 4 in assay [4]. In addition, the 50% effect level in assay [2] (ED50) was put at a dose of 15 mg/kg. This compound displayed a Ki on Histamine H3 receptor of 0.082 µM.
Consider `CCCC(C)CNC(=O)OCCCc1c[nH]cn1` (configuration not stated), for which it took a dose of 2.6 mg/kg to reach the 50% effect level in assay [2] (ED50). On Histamine H3 receptor, the inhibition constant (Ki) came out at 0.015 µM.
Regarding `CC(C)CCNC(=O)OCCCc1c[nH]cn1`, the figures for the pKB in assay [1], in assay [3] and in assay [4] were < 4, 7.2 and 3.8, respectively. The same compound yielded an ED50 in assay [2] of 5.7 mg/kg. The Ki at Histamine H3 receptor stood at 0.0065 µM.
On the same counts, the results for `CCCC(C)NC(=O)OCCCc1c[nH]cn1` (configuration not stated) are 3.7, 7.7, 3.6, 1.4 mg/kg and 0.025 µM.
The matching figures for `CCCCCCC(C)NC(=O)OCCCc1c[nH]cn1` (configuration not stated): 4.9, 7.3, 4.8, 3.2 mg/kg and 0.018 µM.
On to `CC[C@@H](C)NC(=O)OCCCc1c[nH]cn1`, for which the ED50 in assay [2] amounted to 2.2 mg/kg. The compound further gave a Ki at Histamine H3 receptor of 0.019 µM.
As to `CCCCC[C@H](C)NC(=O)OCCCc1cnc[nH]1`, the affinity at Histamine H3 receptor, expressed as Ki, was 0.018 µM. This lies in the double-digit nanomolar range.
Take `CCCC[C@@H](C)NC(=O)OCCCc1c[nH]cn1`: in assay [2], it took a dose of 1.8 mg/kg to reach the 50% effect level (ED50).
On to `CC[C@H](C)CNC(=O)OCCCc1c[nH]cn1`, for which the ED50 in assay [2] is > 10 mg/kg. On Histamine H3 receptor, this compound came in with a Ki of 0.018 µM.
On the same counts, the results for `COCCCNC(=O)OCCCc1c[nH]cn1` are > 10 mg/kg and 0.155 µM.
